Data set [1] can be described thus: Inhibition of beta-catenin-dependent canonical Wnt3A pathway in human HEK293T cells at 1 uM by luciferase reporter gene assay. Particulars: HEK-293T. The data set is classed as cell-based. The gist of the method: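 HEK293T cells transiently co-transfected with Super(8x)TOPflash (TCF-firefly luciferase), TK-Renilla luciferase for normalization, and a Wnt3A-expressing vector to activate the pathway. Compounds tested at a single concentration of 1 μM, alongside untreated and DMSO vehicle controls. Firefly signal normalized to Renilla.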
For orientation: A reporter such as luciferase makes a cellular process visible.

A short description of data set [2]: Inhibition of beta-catenin-dependent canonical Wnt3 pathway in human HEK293T cells by luciferase reporter gene assay. The data set is classed as cell-based. Particulars: HEK-293T.
The test system of data set [3] is H9. The data set is described as follows: Cardiogenic activity in human H9 cells after 14 days by MYH6-mCherry reporter gene assay relative to 4-[(1R,2S,6R,7S)-3,5-dioxo-4-azatricyclo[5.2.1.0~2,6~]dec-8-en-4-yl]-N-quinolin-8-ylbenzamide. The data set is classed as functional. In outline:
(§1)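 hESC embryoid bodies grown to day 4, dissociated to single cells and plated in 384-well format with serial compound dilutions. At day 10 switched to serum-free medium with T3. At day 14 moved to PBS and imaged for red fluorescence. Total area and intensity of the MYH6-mCherry reporter were quantified per well and expressed as percent cardiogenesis, with the reference set to 100% at its maximum.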

In data set [4] the test system is HEK-293T. In words: Inhibition of human recombinant TGFbeta2-induced Smad signaling in HEK293T cells at 0.01 to 5 uM by luciferase reporter gene assay. It is filed as cell-based. The gist of the method: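 HEK293T cells carrying a SMAD response element reporter were stimulated with human recombinant TGFβ2. Compounds were incubated at 0.01, 0.1, 1 and 5 μM. Percent inhibition of the SMAD response was calculated relative to DMSO vehicle controls.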

Data set [5] deals with H9. In words: Cardiogenic activity in human H9 cells at < 0.15 uM after 14 days by MYH6-mCherry reporter gene assay relative to 4-[(1R,2S,6R,7S)-3,5-dioxo-4-azatricyclo[5.2.1.0~2,6~]dec-8-en-4-yl]-N-quinolin-8-ylbenzamide. The data set is classed as functional, cell-based. The gist of the method:
as §1

Data set [6] deals with HEK-293T. In words: Cytotoxicity against human HEK293T cells at 0.2 to 20 uM after 24 hrs by alamar blue assay. The data set is classed as cell-based.

The structures appear in SMILES notation. The source made the active and inactive calls. The calls are words filed in the database; no cut-off is given here.

With `COc1ccc(NC(=O)c2ccc(N3C(=O)[C@@H]4[C@@H]5CC[C@@H](C5)[C@@H]4C3=O)cc2)cc1`, in data set [1], the inhibition (in general, the change of the read-out against control, counted positive when it falls) turned out to be 50%.

In data set [1], `O=C(Nc1cccc2cccnc12)c1ccc(N2C(=O)[C@@H]3[C@H]4CC[C@H](CC4)[C@@H]3C2=O)cc1` gave an inhibition of 87%. Also, inhibition in data set [2] was half-maximal at 0.314 µM (IC50). Also, the Activity in the data set on H9 [3] is recorded as 2%.

In turn, `O=C(Nc1cccc2cccnc12)c1ccc(N2C(=O)[C@@H]3[C@@H]4CC[C@@H](C4)[C@@H]3C2=O)o1` yielded an inhibition in data set [1] of 0%.

`CC(=O)c1ccccc1NC(=O)[C@H]1CC[C@@H](N2C(=O)[C@@H]3[C@@H]4CC[C@@H](C4)[C@@H]3C2=O)CC1` yielded an inhibition in data set [1] of 91%. For the same molecule, half-maximal inhibition in data set [2] (IC50) required 0.023 µM. Moreover, the values for the Activity result in the data set on H9 [3] and in the data set on H9 [3] (record 2) were “Dose-dependent effect” and 72%, respectively.

In data set [1], `CC(=O)c1ccc(NC(=O)c2ccc(N3C(=O)[C@@H]4[C@@H]5CC[C@@H](C5)[C@@H]4C3=O)cc2)cc1` yielded an inhibition of 41%.

In data set [1], `O=C(Nc1cccc2cccnc12)c1ccc(N2C(=O)C3C(C2=O)[C@H]2CC[C@@H]3O2)cc1` (some centres undefined) yielded an inhibition of 49%. Moreover, the IC50 (as a rule, the concentration that inhibits the measured activity by half) in data set [2] was 0.605 µM. This molecule had an Activity with H9 [3] of 2%.

In turn, `O=C1[C@@H]2[C@@H]3CC[C@@H](C3)[C@@H]2C(=O)N1[C@H]1CC[C@H](C(=O)Nc2cccnc2Cl)CC1` returned an inhibition in data set [1] of 13%. In data set [2], this molecule gave a half-inhibitory concentration (IC50) of 0.169 µM. For the same molecule, the Activity result with H9 [3] was “Dose-dependent effect”; in the data set with H9 [3] (record 2), 56%.

In turn, `COC(=O)c1ccccc1NC(=O)[C@H]1CC[C@H](N2C(=O)[C@@H]3[C@@H]4CC[C@@H](C4)[C@@H]3C2=O)CC1` came in with an inhibition in data set [1] of 86%. In data set [2], this molecule yielded a concentration for half-maximal inhibition (IC50) of 0.067 µM. Also, the figures for the Activity entry with H9 [3] and with H9 [3] (record 2) were “Dose-dependent effect” and 38%, respectively.

Turning to `COc1cc(Br)ccc1NC(=O)[C@H]1CC[C@H](N2C(=O)[C@@H]3[C@@H]4CC[C@@H](C4)[C@@H]3C2=O)CC1`, the results for the inhibition (with HEK-293T [4]; in data set [1]) were below 20% and 82%, respectively. The molecule also came in with an IC50 in data set [2] of 0.037 µM. The Activity entry with H9 [3] was “Dose-dependent effect”; in the data set on H9 [3] (record 2), 20%.

In turn, `O=C1[C@@H]2[C@@H]3CC[C@@H](C3)[C@@H]2C(=O)N1[C@H]1CC[C@H](C(=O)Nc2cncc3ccccc23)CC1` had an inhibition in data set [1] of 89%. Besides, the 50% inhibitory concentration (IC50) in data set [2] came to 0.055 µM. The values for the Activity result with H9 [3] and in the data set on H9 [3] (record 2) were “Dose-dependent effect” and 119%, respectively.

In data set [1], `O=C1[C@@H]2[C@@H]3CC[C@@H](C3)[C@@H]2C(=O)N1[C@H]1CC[C@H](C(=O)Nc2ccccn2)CC1` displayed an inhibition of 82%. For the same molecule, it took 0.109 µM to reach half-maximal inhibition in data set [2] (IC50). The molecule also returned an Activity in the data set with H9 [3] of 3%.

In data set [1], `O=C1[C@@H]2[C@@H]3CC[C@@H](C3)[C@@H]2C(=O)N1c1ccc(CNc2cccc3cccnc23)cc1` registered an inhibition of 45%.

For the molecule `O=C1[C@@H]2[C@@H]3CC[C@@H](C3)[C@@H]2C(=O)N1[C@H]1CC[C@H](C(=O)Nc2nccc3ccccc23)CC1`, in data set [1], the inhibition came out at 88%. Also, 0.095 µM corresponded to half-maximal inhibition in data set [2] (IC50). The Activity result with H9 [3] was “Dose-dependent effect”; with H9 [3] (record 2), 84%.

Molecule `O=C1[C@@H]2[C@@H]3CC[C@@H](C3)[C@@H]2C(=O)N1[C@H]1CC[C@H](C(=O)Nc2cccc3cnccc23)CC1` returned an inhibition in data set [1] of 87%. It took 0.161 µM to reach half-maximal inhibition in data set [2] (IC50).

`O=C(Nc1cccc2cccnc12)c1cccc(N2C(=O)[C@@H]3[C@@H]4CC[C@@H](C4)[C@@H]3C2=O)c1` yielded an inhibition in data set [1] of 0%.

`O=C1[C@@H]2[C@@H]3CC[C@@H](C3)[C@@H]2C(=O)N1[C@H]1CC[C@H](C(=O)Nc2ccnc3ccccc23)CC1` yielded an inhibition in data set [1] of 90%. Also, the IC50 in data set [2] was found to be 0.109 µM.

Molecule `CN(C)c1ccc(NC(=O)c2ccc(N3C(=O)[C@@H]4[C@@H]5CC[C@@H](C5)[C@@H]4C3=O)cc2)cc1` gave an inhibition in data set [1] of 25%.

For `O=C1[C@@H]2[C@@H]3CC[C@@H](C3)[C@@H]2C(=O)N1[C@H]1CC[C@H](C(=O)Nc2ccncc2)CC1`, the inhibition in data set [1] was found to be 84%. Also, the IC50 in data set [2] is 0.08 µM. Besides, the Activity in the data set on H9 [3] worked out at 3%.

Turning to `COc1ccccc1NC(=O)c1ccc(N2C(=O)[C@@H]3[C@@H]4CC[C@@H](C4)[C@@H]3C2=O)cc1`, the inhibition in data set [1] was 84%. The midpoint of inhibition in data set [2], the IC50, lay at 0.215 µM. The molecule further registered an Activity in the data set on H9 [3] of 8%.

As to `N#Cc1ccc(NC(=O)c2ccc(N3C(=O)[C@@H]4[C@@H]5CC[C@@H](C5)[C@@H]4C3=O)cc2)cc1`, the inhibition in data set [1] came out at 70%. Further, the IC50 in data set [2] was found to be 0.317 µM. The molecule further displayed an Activity with H9 [3] of 1%.

As for `O=C1[C@@H]2[C@@H]3CC[C@@H](C3)[C@@H]2C(=O)N1[C@H]1CC[C@H](C(=O)Nc2cccc3cccnc23)CC1`, the inhibition in the data set on HEK-293T [4] was below 20%; in data set [1], 89%. In data set [2], this molecule returned an IC50 of 0.004 µM. Further, the Activity in the data set with H9 [3] amounted to 145%. In addition, in the data set on H9 [5], the outcome was Active.

Molecule `O=C1c2ccccc2-c2cccc(NC(=O)[C@H]3CC[C@H](N4C(=O)[C@@H]5[C@@H]6CC[C@@H](C6)[C@@H]5C4=O)CC3)c21` displayed an inhibition in data set [1] of 88%. In data set [2], this molecule showed a concentration for half-maximal inhibition (IC50) of 0.194 µM. In addition, the Activity result was “Dose-dependent effect” with H9 [3] and 104% in the data set with H9 [3] (record 2).

With `Cc1cc(/C=C/c2ccc3cc(N(C)C)ccc3[n+]2C)c(C)n1-c1ccccc1`, in the data set with HEK-293T [6], the Activity entry is on record as “Toxic”.

For the molecule `CCOc1ccccc1NC(=O)[C@H]1CC[C@H](N2C(=O)[C@@H]3[C@@H]4CC[C@@H](C4)[C@@H]3C2=O)CC1`, the inhibition in data set [1] amounted to 78%. This molecule registered an IC50 in data set [2] of 0.19 µM.

`CC1[C@H]2CC[C@@H]1[C@@H]1C(=O)N(c3ccc(C(=O)Nc4cccc5cccnc45)cc3)C(=O)[C@@H]12` (some centres undefined) displayed an inhibition in data set [1] of 76%. Also, the midpoint of inhibition in data set [2], the IC50, lay at 1.18 µM.

`O=C1[C@@H]2[C@@H]3CC[C@@H](C3)[C@@H]2C(=O)N1[C@H]1CC[C@H](C(=O)Nc2cccc3ncccc23)CC1` had an inhibition in data set [1] of 68%. This molecule gave a half-inhibitory concentration (IC50) in data set [2] of 0.604 µM.

`O=C(Nc1cccc2cccnc12)c1ccc(N2C(=O)[C@@H]3[C@H](C2=O)[C@@H]2C=C[C@H]3CC2)cc1` came in with an inhibition in data set [1] of 83%. This molecule also had an IC50 in data set [2] of 0.412 µM.

`O=C1[C@@H]2[C@@H]3CC[C@@H](C3)[C@@H]2C(=O)N1[C@H]1CC[C@H](C(=O)Nc2ccccc2O)CC1`: the inhibition in data set [1] came to 76%. Besides, in data set [2], half-maximal inhibition (IC50) required 0.484 µM.

Consider `CC(=O)c1ncccc1NC(=O)[C@H]1CC[C@H](N2C(=O)[C@@H]3[C@@H]4CC[C@@H](C4)[C@@H]3C2=O)CC1`, for which the values for the inhibition (in the data set with HEK-293T [4]; in data set [1]) were below 20% and 79%, respectively. Also, in data set [2], half-maximal inhibition (IC50) was put at 0.007 µM. The same molecule yielded an Activity in the data set on H9 [3] of 145%. The outcome with H9 [5] was Active.

For `O=C(Nc1cccc2cccnc12)c1ccc(N2C(=O)[C@@H]3[C@@H]4CC[C@@H](C4)[C@@H]3C2=O)cc1`, in data set [1], the inhibition was determined as 93%. Besides, in data set [2], the half-inhibitory concentration (IC50) stood at 0.024 µM. The Activity entry in the data set with H9 [3] was “Dose-dependent effect”; in the data set on H9 [3] (record 2), 75%.

The molecule `O=C1[C@@H]2[C@@H]3CC[C@@H](C3)[C@@H]2C(=O)N1[C@H]1CC[C@@H](C(=O)Nc2cccc3cccnc23)CC1` gave an inhibition in data set [1] of 90%. For the same molecule, the IC50 in data set [2] is 0.057 µM. The values for the Activity result in the data set on H9 [3] and in the data set with H9 [3] (record 2) were “Dose-dependent effect” and 65%, respectively.

`O=C(Nc1cccc2ccccc12)c1ccc(N2C(=O)[C@@H]3[C@@H]4CC[C@@H](C4)[C@@H]3C2=O)cc1` gave an inhibition in data set [1] of 41%. This molecule displayed an IC50 in data set [2] of 1.59 µM. In addition, the Activity in the data set on H9 [3] was 8%.

As for `O=C1[C@@H]2[C@@H]3CC[C@@H](C3)[C@@H]2C(=O)N1c1ccc2c(c1)C(=O)N(c1cccc3cccnc13)C2=O`, in data set [1], the inhibition is 15%.

Take `O=C(Nc1ccccc1O)c1ccc(N2C(=O)[C@@H]3[C@@H]4CC[C@@H](C4)[C@@H]3C2=O)cc1`: the inhibition in data set [1] worked out at 33%.

In data set [1], `O=C1[C@@H]2[C@@H]3CC[C@@H](C3)[C@@H]2C(=O)N1[C@H]1CC[C@H](C(=O)Nc2cncc(O)c2)CC1` returned an inhibition of 86%. In addition, half-maximal inhibition in data set [2] (IC50) required 0.152 µM. Besides, the figures for the Activity entry in the data set on H9 [3] and in the data set with H9 [3] (record 2) were “Dose-dependent effect” and 61%, respectively.

Take `CC(=O)c1ccc(NC(=O)[C@H]2CC[C@H](N3C(=O)[C@@H]4[C@@H]5CC[C@@H](C5)[C@@H]4C3=O)CC2)cn1`: the results for the inhibition (in the data set with HEK-293T [4]; in data set [1]) were below 20% and 56%, respectively. Moreover, in data set [2], it took 0.59 µM to reach half-maximal inhibition (IC50). The Activity in the data set with H9 [3] is reported as 3%.

Values taken from ChEMBL document CHEMBL1955833, “Wnt inhibition correlates with human embryonic stem cell cardiomyogenesis: a structure-activity relationship study based on inhibitors for the Wnt response” (J Med Chem, 2012).
